Experimental data: article PMC4503318 (Chemistry & biology, 2015)
Like-named read-outs stand apart in the source and are kept apart here.

How the values were obtained:
[1] = target: Pf-like human LysRS (Homo sapiens, UniProt Q15046, P300T/Q321V/T337S); experiment: Thermal shift assay, Pf-like human LysRS; assay type: binding
Procedure, shortened: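 Pf-like human LysRS (residues 70-584) was co-expressed in E. coli BL21(DE3) with His-tagged AIMP2/p38 1-36 and purified by Ni affinity and gel filtration. A 2× mix held 4 μM protein in Tris-HCl pH 8.0/NaCl/DTT, plus 40 μM test compound, 1 mM lysine, 40 μM ATP or 2 mM CaCl2. It sat 30 min at room temperature, then was chilled and mixed 1:1 with dye. Fluorescence was read during heating from 10 to 90 °C at 1 °C/min, averaging 8 curves. Tm was fitted by Levenberg-Marquardt. Kd was extrapolated to 25 °C, assuming 62760 J/mol binding enthalpy. Kd was not determined for negative ΔTm.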

[2] = target: T1, PfLysRS (Plasmodium falciparum, UniProt Q8IDJ8); experiment: Thermal shift assay, PfLysRS; assay type: binding, P. falciparum
[3] = target: HsLysRS (Homo sapiens, UniProt Q15046); experiment: Thermal shift assay, HsLysRS; assay type: binding
Chain of HsLysRS (Q15046 70-584): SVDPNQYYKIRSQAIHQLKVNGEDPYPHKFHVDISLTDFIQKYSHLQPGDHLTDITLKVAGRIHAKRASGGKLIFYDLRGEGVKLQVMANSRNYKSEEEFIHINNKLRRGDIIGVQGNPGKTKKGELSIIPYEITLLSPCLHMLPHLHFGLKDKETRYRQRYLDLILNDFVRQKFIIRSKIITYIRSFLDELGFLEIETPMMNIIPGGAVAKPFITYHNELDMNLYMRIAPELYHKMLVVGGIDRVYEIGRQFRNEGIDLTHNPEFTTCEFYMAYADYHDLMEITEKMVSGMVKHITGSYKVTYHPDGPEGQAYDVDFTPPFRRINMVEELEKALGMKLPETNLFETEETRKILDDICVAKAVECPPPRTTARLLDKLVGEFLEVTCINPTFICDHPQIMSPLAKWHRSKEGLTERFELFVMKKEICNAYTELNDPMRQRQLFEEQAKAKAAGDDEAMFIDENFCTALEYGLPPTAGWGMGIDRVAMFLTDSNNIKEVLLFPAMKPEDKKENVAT
Chain of HsLysRS (Q13155 1-36 partner limits assumed): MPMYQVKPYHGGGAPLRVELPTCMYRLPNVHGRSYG

[4] = test system: IleRS; conditions: ref Hughes and Mellows, 1980; cited from earlier work
[5] = test system: Phomopsis viticola; conditions: CP at 30 μM; ref Wang et al., 2013; cited from earlier work
[6] = test system: yeast LysRS Q324V and T340S; conditions: Q324V and T340S mutations of yeast LysRS; ref Hoepfner et al., 2012; cited from earlier work
[7] = test system: Colletotrichum acutatum; conditions: CP at 30 μM; ref Wang et al., 2013; cited from earlier work
[8] = test system: Colletotrichum gloeosporioides; conditions: CP at 30 μM; ref Wang et al., 2013; cited from earlier work
[9] = test system: E. coli; conditions: up to 100 μg/ml CP; ref Anke, 1979; cited from earlier work
[10] = target: T1, PfLysRS; conditions: yeast-growth-based assay; ref Hoepfner et al., 2012; cited from earlier work
[11] = test system: human cells; conditions: ref Hoepfner et al., 2012; cited from earlier work
[12] = test system: Colletotrichum fragariae; conditions: CP at 30 μM; ref Wang et al., 2013; cited from earlier work
[13] = test system: blood- and liver- stage Plasmodium falciparum parasite forms; conditions: Plasmodium parasites compared to mammalian cells; ref Hoepfner et al., 2012; cited from earlier work
[14] = Pf-like human LysRS, ligand alone (no lysine co-ligand for ATP/CP)
[15] = Pf-like human LysRS, with lysine
[16] = HsLysRS, ligand alone (no lysine co-ligand for ATP/CP)
[17] = PfLysRS, ligand alone (no lysine co-ligand), estimated from ΔTm, 25°C

Chain of Pf-like human LysRS (Q15046 70-584 P300T/Q321V/T337S): as the sequence (Q15046 70-584) above, with P231T, Q252V, T268S counted along it
Chain of Pf-like human LysRS (Q13155 1-36 partner limits assumed): as the sequence (Q13155 1-36 partner limits assumed) above

Nc1ncnc2c1ncn2[C@@H]1O[C@H](COP(=O)(O)OP(=O)(O)OP(=O)(O)O)[C@@H](O)[C@H]1O [ATP]
ΔTm [1, 14]: -0.9 °C | ΔTm [1, 15]: 0.9 °C | Kd ([1]; Pf-like human LysRS, with lysine, estimated from ΔTm, 25°C): 2200 nM | ΔTm ([2]; PfLysRS, with lysine): 0.6 °C | ΔTm [3, 16]: -0.2 °C | ΔTm ([3]; HsLysRS, with lysine): 0.9 °C | Kd ([3]; HsLysRS, with lysine, estimated from ΔTm, 25°C): 2800 nM

C/C(=C\C(=O)OCCCCCCCCC(=O)O)C[C@@H]1OC[C@H](C[C@@H]2O[C@H]2[C@@H](C)[C@H](C)O)[C@@H](O)[C@H]1O [mupirocin]
selectivity for pathogenic over mammalian IleRS [4]: about 8000 fold

C[C@H]1CCC[C@H](C[C@H]2Cc3cc(O)cc(O)c3C(=O)O2)O1 [CP, cladosporin]
inhibition of growth [5]: over 80% | Kd [1]: 2100 nM | stabilization effect (melting temperature) ([1]; Pf-like human LysRS, CP even with the presence of lysine): < 2 °C | ΔTm [1, 14]: -1.1 °C | ΔTm [1, 15]: 1.0 °C | Kd ([2]; PfLysRS, K-CP (with lysine)): ~2.4 nM | Kd [2, 17]: 1500 nM | Kd ([2]; PfLysRS, with lysine, estimated from ΔTm, 25°C): 2.4 nM | binding affinity tighter than in HsLysRS ([2]; PfLysRS vs HsLysRS, with lysine): 1375 fold | stabilization by CP together with lysine relative to CP-alone ([2]; PfLysRS, 17.1 °C vs 2.4 °C): 7 fold | stabilization effect with non-cognate amino acids ([2]; PfLysRS, CP, lysine replaced with any of the other 19 non-cognate amino acids): did not yield stabilization effect | increase of binding affinity by the presence of lysine ([2]; PfLysRS, Kd with lysine vs no lysine): 625 fold | ΔTm at 40 µM ([2]; read-out: ΔTm): 2.4 °C | increase of sensitivity for CP inhibition [6]: 40 fold | inhibition of growth [7]: over 80% | inhibition of growth [8]: over 80% | effect on growth of E. coli [9]: not affected | potency against PfLysRS relative to HsLysRS or yeast LysRS [10]: 1000 fold | effect on the growth of human cells [11]: little effect | inhibition of growth [12]: over 80% | Kd [3]: 3300 nM | stabilization effect (melting temperature) ([3]; HsLysRS, CP even with the presence of lysine): < 2 °C | ΔTm [3, 16]: -0.8 °C | ΔTm ([3]; HsLysRS, with lysine): 0.3 °C | selectivity index (IC50/CC50) [13]: > 111

NCCCC[C@H](N)C(=O)O [Lysine, L-lysine]
ΔTm [1, 14]: -0.2 °C | Kd [2, 17]: 34100 nM | ΔTm at 1000 µM ([2]; read-out: ΔTm): 2.7 °C | Kd [3]: 84900 nM | ΔTm [3]: 0.1 °C
